B1: Cytochrome P450 2D6 (Homo sapiens) (protein)
chain: MGLEALVPLAVIVAIFLLLVDLMHRRQRWAARYPPGPLPLPGLGNLLHVDFQNTPYCFDQLRRRFGDVFSLQLAWTPVVVLNGLAAVREALVTHGEDTADRPPVPITQILGFGPRSQGVFLARYGPAWREQRRFSVSTLRNLGLGKKSLEQWVTEEAACLCAAFANHSGRPFRPNGLLDKAVSNVIASLTCGRRFEYDDPRFLRLLDLAQEGLKEESGFLREVLNAVPVLLHIPALAGKVLRFQKAFLTQLDELLTEHRMTWDPAQPPRDLTEAFLAEMEKAKGNPESSFNDENLRIVVADLFSAGMVTTSTTLAWGLLLMILHPDVQRRVQQEIDDVIGQVRRPEMGDQAHMPYTTAVIHEVQRFGDIVPLGVTHMTSRDIEVQGFRIPKGTTLITNLSSVLKDEAVWEKPFRFHPEHFLDAQGHFVKPEAFLPFSAGRRACLGEPLARMELFLFFTSLLQHFSFSVPTGQPRPSHHGVFAFLVSPSPYELCAVPR

What was measured:
[1] = system: Liver microsomes; experiment: Metabolic stability in human liver microsome assessed as ratio of half life between CYP2D6-deficient microsome and CYP2D6-deficient microsome with addition of exogenous CYP2D6; type: ADME
Summary of the method: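 Half-lives were measured in CYP2D6-deficient human liver microsomes with and without added exogenous CYP2D6. The value is the ratio of the half-life without CYP2D6 to the half-life with it.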

[2] = biological target: T1, Cytochrome P450 2D6 (Homo sapiens, UniProt P10635); experiment: Binding affinity to human CYP2D6 using bufuralol as substrate; type: ADME
[3] = system: Mustela putorius furo; experiment: Antiemetic activity against cisplatin-induced emesis in sc dosed ferrets; type: functional, organism-based
Summary of the method: (§1)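 Ferrets were given the test compound sc 30 min before cisplatin (10 mg/kg, ip). Retching and vomiting/gagging episodes were counted against vehicle control. Groups were n = 4–5, data are mean ± SEM, and Student's t-test was used. Results are given as ED90 (mg/kg, sc) or as % inhibition at the stated dose.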

[4] = biological target: Substance-P receptor (Homo sapiens, UniProt P25103); experiment: Displacement of [3H]SP from NK1 receptor in human IM9 cells
[5] = biological target: CYP2D6 (Homo sapiens, UniProt P10635); experiment: (§2) Inhibition of human CYP2D6 at 5 uM; type: ADME
[6] = system: Gerbillinae; experiment: Inhibition of [Sar9, Met(O2)11]SP-induced foot tapping in sc dosed gerbil
[7] = system: Gerbillinae; experiment: Inhibition of [Sar9, Met(O2)11]SP-induced foot tapping in gerbil at 1 mg/kg, sc relative to CP-122721; conditions: for inhibition in vivo at 1 mg/kg / % inhibition at 1 mg/kg: Gerbillinae, sc; for inhibition in vivo at 1 mg/kg / inhibition (INH): route subcutaneous, dose 1 mg/kg
[8] = system: Gerbillinae; experiment: Inhibition of [Sar9, Met(O2)11]SP-induced foot tapping in gerbil at 0.1 mg/kg, sc relative to CP-122721; conditions: for inhibition (INH) / inhibition in vivo at 0.1 mg/kg: dose 0.1 mg/kg, route subcutaneous; for inhibition in vivo at 0.1 mg/kg / % inhibition at 0.1 mg/kg: Gerbillinae, sc
[9] = system: Mustela putorius furo; experiment: Antiemetic activity against cisplatin-induced emesis in ferrets at 0.3 mg/kg, sc; type: functional; conditions: route subcutaneous; summary of the method: as §1
[10] = biological target: T1, Cytochrome P450 2D6; experiment: as §2; type: ADME; conditions: 5 µM
[11] = system: Mustela putorius furo; experiment: Antiemetic activity against cisplatin-induced emesis in ferrets at 0.1 mg/kg, sc; type: functional; conditions: route subcutaneous; summary of the method: as §1
[12] = system: Mustela putorius furo; experiment: Antiemetic activity against cisplatin-induced emesis in ferrets at 1 mg/kg, sc; type: functional; conditions: route subcutaneous; summary of the method: as §1
[13] = biological target: Substance-P receptor (Cavia porcellus) (UniProt P30547); experiment: Activity at NK1 receptor in po dosed guinea pig ureter assessed as capsaicin-induced plasma protein leakage; type: organism-based
Summary of the method: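 Guinea pigs were dosed orally. Capsaicin (30 µM) was given ip and caused plasma protein leakage in the ureter, taken as activation of peripheral NK1 receptors. Inhibition was measured across doses, and the ED50 was derived in mg/kg, po.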

[14] = substrate: COc1cc2c(cc1CN[C@H]1CCCN[C@H]1c1ccccc1)[C@](C)(C(F)(F)F)OCC2; experiment: Activity of CYP2D6 for N-dealkylation in human liver microsomes; type: ADME, Microsome
[15] = substrate: COc1cc2c(cc1CN[C@H]1CCCN[C@H]1c1ccccc1)[C@](C)(C(F)(F)F)OCC2; experiment: Activity of CYP2D6 for hydroxylation in human liver microsomes; type: ADME, Microsome
[16] = Mustela putorius, sc, read-out: ED90

Chain of Substance-P receptor (P25103 whole entry): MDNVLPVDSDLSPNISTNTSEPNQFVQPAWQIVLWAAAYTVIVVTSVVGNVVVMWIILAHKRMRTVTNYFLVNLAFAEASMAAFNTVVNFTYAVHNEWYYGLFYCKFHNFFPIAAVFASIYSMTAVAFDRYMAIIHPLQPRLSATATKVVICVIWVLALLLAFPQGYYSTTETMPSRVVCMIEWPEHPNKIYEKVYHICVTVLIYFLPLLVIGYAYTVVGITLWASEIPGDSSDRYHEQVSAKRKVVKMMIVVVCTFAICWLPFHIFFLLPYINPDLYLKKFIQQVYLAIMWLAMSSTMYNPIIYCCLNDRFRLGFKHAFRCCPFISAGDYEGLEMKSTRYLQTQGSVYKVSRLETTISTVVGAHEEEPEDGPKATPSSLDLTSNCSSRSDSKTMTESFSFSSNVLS
Chain of Substance-P receptor (Cavia porcellus) (P30547 whole entry): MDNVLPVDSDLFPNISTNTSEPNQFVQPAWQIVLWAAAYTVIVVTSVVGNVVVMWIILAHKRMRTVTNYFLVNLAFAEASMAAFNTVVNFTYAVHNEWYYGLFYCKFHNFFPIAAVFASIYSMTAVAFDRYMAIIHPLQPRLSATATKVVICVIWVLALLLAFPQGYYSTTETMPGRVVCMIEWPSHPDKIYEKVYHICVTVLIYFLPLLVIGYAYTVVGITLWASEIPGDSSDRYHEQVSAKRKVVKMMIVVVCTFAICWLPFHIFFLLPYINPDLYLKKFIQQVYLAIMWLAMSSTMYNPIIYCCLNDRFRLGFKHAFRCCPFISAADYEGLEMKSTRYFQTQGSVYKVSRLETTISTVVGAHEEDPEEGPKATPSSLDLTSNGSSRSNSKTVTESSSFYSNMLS

Molecule	Ratio [1]	Ki [2] [nM]	ED100 [3]	IC50 [4] [nM]	inhibition at 5 µM [5] [%]	ED50 [6] [mg/kg]	inhibition (INH) [7] [%]	further results
COc1ccc(C(C)C(F)(F)F)cc1CN[C@H]1CCCN[C@H]1c1ccccc1 (mixture of isomers)	2.2	840	>=1 mg kg-1	0.4	65.9	0.82	–	ED90 [3]: 0.3 mg/kg
COc1ccc(OC(F)(F)F)cc1CN[C@H]1CCCN[C@H]1c1ccccc1	–	–	>=0.3 mg kg-1	–	–	0.28	–	ED90 [3, 16]: 0.09 mg/kg
COc1ccc(C(OC)C(F)(F)F)cc1CN[C@H]1CCCN[C@H]1c1ccccc1 (mixture of isomers)	–	–	–	< 0.1	92.9	–	–	inhibition in vivo at 1 mg/kg [7]: 67%
COc1cc2c(cc1CN[C@H]1CCCN[C@H]1c1ccccc1)C(C)(C(F)(F)F)OC2 (mixture of isomers; 16)	–	–	–	0.16	–	–	94	inhibition (INH) [8]: 87%; inhibition in vivo at 0.3 mg/kg [9]: 99%; inhibition (INH) [10]: 81%
COc1cc2c(cc1CN[C@H]1CCCN[C@H]1c1ccccc1)C(C)(C(F)(F)F)CCC2 (mixture of isomers; 19)	1.58	–	–	0.21	–	–	85	inhibition (INH) [8]: 21%
COc1ccc(C(C)(OC)C(F)(F)F)cc1CN[C@H]1CCCN[C@H]1c1ccccc1 (mixture of isomers)	–	–	–	–	62.6	0.11	–	inhibition in vivo at 0.1 mg/kg [8]: 63%; inhibition in vivo at 0.1 mg/kg [11]: 15%; inhibition in vivo at 1 mg/kg [7]: 55%
COc1cc2c(cc1CN[C@H]1CCCN[C@H]1c1ccccc1)C(C(F)(F)F)CC2 (mixture of isomers; 11)	10.6	520	–	0.4	75.9	–	–	% inhibition at 0.1 mg/kg [8]: 79%; % inhibition at 1 mg/kg [7]: 88%
COc1cc2c(cc1CN[C@H]1CCCN[C@H]1c1ccccc1)C(C)(C(F)(F)F)CC2 (mixture of isomers)	–	–	–	< 0.1	–	–	–	% inhibition at 0.1 mg/kg [8]: 68%; % inhibition at 1 mg/kg [7]: 80%
COc1cc2c(cc1CN[C@H]1CCCN[C@H]1c1ccccc1)C(C(F)(F)F)CC2 (mixture of isomers; 10)	–	–	1 mg/kg	0.9	–	0.11	–	ED90 [3, 16]: 0.12 mg/kg; inhibition in vivo at 1 mg/kg [12]: 100%; inhibition (INH) [10]: 74.2%
COc1ccc(C(F)C(F)(F)F)cc1CN[C@H]1CCCN[C@H]1c1ccccc1 (mixture of isomers)	1.83	–	–	0.7	46.6	0.16	–	inhibition in vivo at 0.3 mg/kg [9]: 97%; inhibition in vivo at 0.1 mg/kg [11]: 97%
COc1cc2c(cc1CN[C@H]1CCCN[C@H]1c1ccccc1)C(C(F)(F)F)OC2 (mixture of isomers)	–	–	–	< 0.1	66.4	–	–	% inhibition at 0.1 mg/kg [8]: 84%; inhibition in vivo at 0.1 mg/kg [11]: 99%
COc1ccc(C(C(F)(F)F)C(F)(F)F)cc1CN[C@H]1CCCN[C@H]1c1ccccc1	2	2100	0.9 mg/kg	< 0.1	43.1	0.33	–	ED90 [3, 16]: 0.48 mg/kg
COc1cc2c(cc1CN[C@H]1CCCN[C@H]1c1ccccc1)C(C(F)(F)F)CCC2 (mixture of isomers; 18)	–	–	–	< 0.1	85.4	–	–	–
COc1cc2c(cc1CN[C@H]1CCCN[C@H]1c1ccccc1)[C@@](C)(C(F)(F)F)OCC2	–	–	–	0.34	–	–	–	–
COc1cc2c(cc1CN[C@H]1CCCN[C@H]1c1ccccc1)C(C)(C(F)(F)F)OC2 (mixture of isomers; 15)	2.1	660	0.3 mg/kg	< 0.1	–	–	77	ED90 [3, 16]: 0.05 mg/kg; inhibition (INH) [10]: 73%
COc1cc2c(cc1CN[C@H]1CCCN[C@H]1c1ccccc1)C(C)(C(F)(F)F)CCC2 (mixture of isomers; 20)	–	–	–	< 0.1	–	–	65	inhibition (INH) [8]: 0%; inhibition (INH) [10]: 42%
COc1ccc(CC(F)(F)F)cc1CN[C@H]1CCCN[C@H]1c1ccccc1	4.25	70	0.1 mg/kg	0.9	95.6	0.03	–	ED90 [3]: < 0.1 mg/kg
COc1ccc(C(C)(C)C(F)(F)F)cc1CN[C@H]1CCCN[C@H]1c1ccccc1	1.16	1340	1 mg/kg	0.2	54.8	0.12	–	ED90 [3, 16]: 0.21 mg/kg
COc1cc2c(cc1CN[C@H]1CCCN[C@H]1c1ccccc1)C(C(F)(F)F)CCC2 (mixture of isomers; 17)	7.35	–	1 mg/kg	0.5	–	–	77	inhibition in vivo at 0.1 mg/kg [8]: 55%; ED90 [3, 16]: 0.17 mg/kg; inhibition (INH) [10]: 76.5%
COc1ccc(C(C)(F)C(F)(F)F)cc1CN[C@H]1CCCN[C@H]1c1ccccc1 (mixture of isomers)	–	–	–	< 0.1	–	–	–	inhibition in vivo at 0.1 mg/kg [8]: 30%; inhibition in vivo at 1 mg/kg [7]: 57%
COc1ccc(C(C)C)cc1CN[C@H]1C2CCN(CC2)[C@H]1C(c1ccccc1)c1ccccc1 [EZLOPITANT]	1.8	420	–	–	64.1	–	–	ED90 [3, 16]: 2.1 mg/kg
COc1cc2c(cc1CN[C@H]1CCCN[C@H]1c1ccccc1)C(C)(C(F)(F)F)CCC2 (mixture of isomers; 22)	–	–	–	0.34	–	–	87	inhibition (INH) [8]: 26%; inhibition (INH) [10]: 90%
COc1cc2c(cc1CN[C@H]1CCCN[C@H]1c1ccccc1)C(C)(C(F)(F)F)CCC2 (mixture of isomers; 21)	1.8	120	–	< 0.1	–	–	91	inhibition (INH) [8]: 86%; inhibition in vivo at 0.1 mg/kg [11]: 97%
COc1cc2c(cc1CN[C@H]1CCCN[C@H]1c1ccccc1)C(C)(C(F)(F)F)OC2 (mixture of isomers; 14)	–	–	–	< 0.1	–	–	69	inhibition (INH) [8]: 15%; inhibition (INH) [10]: 41.8%
COc1cc2c(cc1CN[C@H]1CCCN[C@H]1c1ccccc1)[C@](C)(C(F)(F)F)OCC2	–	–	–	–	–	–	–	ED50 [13]: 0.005 mg/kg
B1	–	–	–	–	–	–	–	Km [14]: 2.3 µM; Km [15]: 16.6 µM
